Measurements from ChEMBL document CHEMBL4706607, “Anti-tubercular profile of new selenium-menadione conjugates against Mycobacterium tuberculosis H37Rv (ATCC 27294) strain and multidrug-resistant clinical isolates” (Eur J Med Chem, 2021).
In brackets after ≈: the same amount, converted by molar mass.

Tests used:
[1] = tested on: Mycobacterium tuberculosis; test: Antimycobacterial activity against multidrug resistance Mycobacterium tuberculosis CDCT-16 clinical isolates assessed as reduction in bacterial growth by resazurin reduction microplate assay; format: functional
Method in brief: (§1)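 REMA in Middlebrook 7H9 broth with 10% ADC. Compounds dissolved at 1 mg/mL in DMSO and diluted to 50 μg/mL in broth containing 5% DMSO. Ten-point two-fold dilutions gave 25.0 to 0.05 μg/mL. Growth and sterility controls on each plate. MIC was the lowest concentration preventing the blue-to-pink change.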

[2] = tested on: Mycobacterium tuberculosis; test: Antimycobacterial activity against multidrug resistance Mycobacterium tuberculosis CDCT-27 clinical isolates assessed as reduction in bacterial growth by resazurin reduction microplate assay; format: functional; method in brief: as §1

SMILES	MIC [1] [µM]	MIC [2] [µM]
NNC(=O)c1ccncc1 [ISONIAZID]	100 (≈ 13.7 µg/mL)	25 (≈ 3.43 µg/mL)
CCCCC(=O)[Se]CC1=C(C)C(=O)c2ccccc2C1=O	> 10	> 10
CC1=C(C[Se]C(=O)c2ccc(C)cc2)C(=O)c2ccccc2C1=O	> 10	> 10
CC1=C(C[Se]C(=O)c2ccccc2C)C(=O)c2ccccc2C1=O	3.1 (≈ 1.19 µg/mL)	3.1 (≈ 1.19 µg/mL)
CCc1ccc(C(=O)[Se]CC2=C(C)C(=O)c3ccccc3C2=O)cc1	> 10	> 10
COc1ccc(C(=O)[Se]CC2=C(C)C(=O)c3ccccc3C2=O)cc1	> 10	> 10
CCCC(C)C(=O)[Se]CC1=C(C)C(=O)c2ccccc2C1=O (stereo not given)	> 10	> 10
CC1=C(C[Se]C(=O)c2ccc(Cl)cc2)C(=O)c2ccccc2C1=O	> 10	> 10
CC1=C(C[Se]C(=O)c2ccccc2)C(=O)c2ccccc2C1=O	0.8 (≈ 0.295 µg/mL)	0.8 (≈ 0.295 µg/mL)
CC1=C(C[Se]C(=O)c2ccc(F)cc2)C(=O)c2ccccc2C1=O	0.8 (≈ 0.31 µg/mL)	3.1 (≈ 1.2 µg/mL)
